Results collected from several papers.
Compare with care: the assays were run in different laboratories.
Observed: cell growth or viability

Structure (SMILES)	cell line	assay	setting	measurement	value
C/C(=N\O)c1ccc(-c2cccc(OC(F)(F)F)c2)c(Cl)c1O	NCI-H1299	MTT	30 µM, 48 h	viability	83%
Clc1ccc(-c2nc3ccccc3n2Cc2ccccc2)cc1Cl	human Rhabdomyosarcoma cell	MTT		IC50	42.8 µM
C[C@@H](Oc1cc(-c2cnn(C3CCNCC3)c2)cnc1N)c1c(Cl)ccc(F)c1Cl	NCI-H3122	MTT	5 µg/mL, 72 h	inhibition	85.8%
Cc1cc(Nc2ccc(C(=O)N/N=C/c3ccnc(Cl)c3)cc2)c2cccc(O)c2n1	SMMC-7721	MTT	20 µM	inhibition	19.8%
COc1ccc(-c2ccc(-c3ccc(C(=N)N)nc3)s2)cc1	M14	SRB		GI50	1.8 µM
N#CSCCOc1ccccc1Oc1ccccc1	Vero		72 h	CC50	> 20 µM
Cc1cc(Nc2ncc(Cl)c(Nc3ccccc3S(=O)(=O)C(C)C)n2)c(OC(C)C)cc1C1CCNCC1	NCI-H3122	MTT	2 µg/mL, 72 h	inhibition	90.7%
Cc1ccc(/C=N/NC(=O)c2ccc(Nc3cc(C)nc4c(O)cccc34)cc2)cc1	SMMC-7721	MTT	20 µM	inhibition	50.8%
CCC[C@@H]1CNC(=O)C(=O)N1C[C@@H]1CCCN1C[C@H](Cc1ccc(O)cc1)N1C[C@@H](Cc2ccc(O)cc2)N(CC(CC)c2ccccc2)C(=O)C1=O (stereo partly shown)	CHO-K1	ATP luminescence	100 µM	inhibition	0%
COc1ccc(-c2nc3ccc(C)cc3[nH]2)cc1OC	human Rhabdomyosarcoma cell	MTT	48 h	IC50	> 100 µM
Cc1cc(Nc2ccc(C(=O)N/N=C/c3cc4ccccc4[nH]3)cc2)c2cccc(O)c2n1	SMMC-7721	MTT	20 µM	inhibition	54.3%
CN(C)c1ccc(-c2nc3ccccc3[nH]2)cc1	human Rhabdomyosarcoma cell	MTT	48 h	IC50	50.5 µM
CCn1cc(-c2cccc(C(F)(F)F)c2)c2sc(C(=N)NC3CCS(=O)(=O)CC3)cc2c1=O	HL-60		7 days	EC50	0.433 µM
Oc1ccc(Br)cc1-c1nc2ccccc2[nH]1	human Rhabdomyosarcoma cell	MTT	48 h	IC50	7.25 µM
FC(F)(F)[Se]CCOc1cccc(Oc2ccccc2)c1	Vero		72 h	CC50	> 20 µM
O=C(/C=C(O)/C=C/c1ccc[nH]1)/C=C/c1c[nH]c2ccccc12	CHO-K1	SRB	72 h	IC50	9.64 µM
Clc1ccc(-c2nc3ccccc3[nH]2)c(Cl)c1	human Rhabdomyosarcoma cell	MTT	48 h	IC50	35 µM
C/C(=N\O)c1ccc(-c2cccc(O)c2)c(Cl)c1O	NCI-H1299	MTT	30 µM, 48 h	viability	22%
Cc1ccc2nc(-c3c4ccccc4cc4ccccc34)[nH]c2c1	human Rhabdomyosarcoma cell	MTT	48 h	IC50	27 µM
COc1cc(Nc2nccc(-c3cnn4nc(OC)ccc34)n2)cc(C(F)(F)F)c1	OV56	ATP luminescence		IC50	1.4 µM
Cc1ccc2nc(-c3ccc(Cl)cc3)[nH]c2c1	human Rhabdomyosarcoma cell	MTT	48 h	IC50	48.3 µM
COc1cc(/C=C/C(=O)/C=C(O)/C=C/c2cccnc2)ccc1O	CHO-K1	MTT	72 h	IC50	21.4 µM
